In ChEMBL document CHEMBL1142266, “Structure-based virtual screening for the discovery of natural inhibitors for human rhinovirus coat protein” (J Med Chem, 2008):
Values after ≈ are worked out from the molar mass of the structure shown. Active and inactive are the calls of the source. The calls are words filed in the database; no cut-off is given here.

Columns and labels:
[1] = Cytotoxicity against human HeLa cells after 72 hrs; type: cell-based
[2] = Selectivity index, ratio of CC50 for HeLa cells to IC50 for HRV2 in HeLa cells; type: functional, Homo sapiens
[3] = system: rhinovirus A2; test: Antiviral activity against HRV2 in HeLa cells; type: functional, organism-based; details: Rhinovirus A
Outline: (§1)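 Cytopathic-effect inhibition assays in HeLa cells infected with pleconaril-sensitive HRV-1A, -2, -14 or -16. Dose-dependent inhibition of virus-induced CPE was measured, and the 50% inhibitory concentration (IC50) was derived.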

[4] = system: Human rhinovirus 1A; test: Antiviral activity against HRV1A in HeLa cells; type: functional, organism-based; outline: as §1
[5] = system: rhinovirus B14; test: Antiviral activity against HRV14 in HeLa cells; type: functional, organism-based; outline: as §1
[6] = system: rhinovirus A16; test: Antiviral activity against HRV16 in HeLa cells; type: functional, organism-based; outline: as §1
[7] = system: rhinovirus A2; test: Inactivation of HRV2 assessed as reduction in plaque at 0.25 ug/ml after 1 hr; type: functional; design: scale not given: the % may be the effect or the level left
Outline: (§2)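 Direct-inactivation test using a modified plaque-reduction format. HRV-2 was incubated with or without compound at 37 °C for 1 h, and the suspensions were then diluted 100-fold. Residual virus titer was determined by plaque assay on HeLa cells, with pleconaril run as positive control.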

[8] = system: rhinovirus A2; test: Inhibition of HRV2 absorption on HeLa cells assessed as reduction in plaques at 0.25 ug/ml after 2 hrs; type: functional; details: Rhinovirus A
[9] = system: rhinovirus A2; test: Inhibition of HRV2 replication cycle progression; type: functional, organism-based; details: Rhinovirus A
[10] = system: rhinovirus A16; test: Inhibition of HRV16 replication cycle progression; type: functional, organism-based; details: Rhinovirus A
[11] = Selectivity for HRV2 over HRV16; type: functional
[12] = system: rhinovirus A2; test: Inactivation of HRV2 assessed as reduction in plaque at 2.5 ug/ml after 1 hr; type: functional, organism-based; outline: as §2
[13] = system: rhinovirus A2; test: Inhibition of HRV2 absorption on HeLa cells assessed as reduction in plaques at 2.5 ug/ml after 2 hrs; type: functional; details: Rhinovirus A

Compound | IC50 [3] | EC50 [9] | EC50 [10] | IC50 [4] | IC50 ([5]; Rhinovirus B) | IC50 ([6]; Rhinovirus A) | CC50 at 72 h [1] | Ratio CC50/IC50 [2] | Activity [4] | Activity [5] | Activity [6] | Activity [7] | inhibition at 0.25 µg/mL [8] | Selectivity ratio [11] | Activity [12] | inhibition at 2.5 µg/mL [13]
C=C1CC[C@@H](O)C(C)(C)C1CC/C(C)=C/COc1ccc2ccc(=O)oc2c1 (some centres not stated) [FARNESIFEROL B] | 1 µg/mL (≈ 2.61 µM) |  |  |  |  |  | 8.2 µg/mL (≈ 21.4 µM) | 8.2 | inactive | inactive | inactive |  |  |  |  | 
Cc1cc(CCCOc2c(C)cc(-c3noc(C(F)(F)F)n3)cc2C)on1 [PLECONARIL] | 0.01 µg/mL (≈ 0.0262 µM) | 40 nM | 570 nM | 0.02 µg/mL (≈ 0.0524 µM) | 0.02 µg/mL (≈ 0.0524 µM) | 0.02 µg/mL (≈ 0.0524 µM) | 12.6 µg/mL (≈ 33 µM) | 1260 |  |  |  | 84.3% | 100% | 10 |  | 

Now from value to compound, other results behind:

IC50 [3] | EC50 [9] | EC50 [10] | IC50 [4] | IC50 ([5]; Rhinovirus B) | IC50 ([6]; Rhinovirus A) | Compound | CC50 at 72 h [1] | Ratio CC50/IC50 [2] | Activity [4] | Activity [5] | Activity [6] | Activity [7] | inhibition at 0.25 µg/mL [8] | Selectivity ratio [11] | Activity [12] | inhibition at 2.5 µg/mL [13]
0.96 µg/mL (≈ 2.51 µM) |  |  |  |  |  | C/C(=C\COc1ccc2ccc(=O)oc2c1)CCC1C(C)(C)[C@H]2CC[C@]1(C)O2 (some centres not stated) [FARNESIFEROL] | 7.7 µg/mL (≈ 20.1 µM) | 8.02 | inactive | inactive | inactive |  |  |  | inactive | 35.2%
> 10 µg/mL |  |  |  |  |  | C[C@H]1CC=C2[C@H](CC[C@H](O)C2(C)C)[C@@]1(C)COc1ccc2ccc(=O)oc2c1 [MICROLOBIDENE] | 10 µg/mL (≈ 26.1 µM) | <1 | inactive | inactive | inactive |  |  |  |  | 
> 15.5 µg/mL |  |  |  |  |  | CC(=O)O[C@H]1CC[C@]2(C)[C@H](CC[C@@](C)(O)[C@@H]2COc2ccc3ccc(=O)oc3c2)C1(C)C [KELLARIN] | 15.5 µg/mL (≈ 35 µM) | <1 | inactive | inactive | inactive |  |  |  |  | 
